ChEMBL document CHEMBL6182837, “Discovery and biological evaluation of nitrofuranyl-pyrazolopyrimidine hybrid conjugates as potent antimicrobial agents targeting Staphylococcus aureus and methicillin-resistant S. aureus” (RSC Med Chem, 2025)
The source made the active and inactive calls. The rule behind the calls is not given here.

Assays:
Staphylococcus aureus [1] = experiment: Additive antibacterial activity against Staphylococcus aureus ATCC 29213 assessed as fractional inhibitory concentration index at 0.02 ug/ml incubated up to 24 hrs in presence of ciprofloxacin by checkerboard analysis; format: functional; settings: dose 0.02 µg/ml
Outline: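 Checkerboard microdilution in cation-adjusted MHB, done per CLSI. The compound and partner antibiotic were dissolved in DMSO. The antibiotic was serially diluted across the plate and the compound was twofold serially diluted into the wells to make the combinations. Each well received 0.1 ml of inoculum, a 0.5 McFarland suspension (1.5 × 10^8 CFU ml−1) diluted 1:100 in MHB. Plates were incubated 24 h at 37 °C, then read with Alamar blue (0.04%). FIC index was calculated.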

Staphylococcus aureus [2] = experiment: Bactericidal activity against methicillin-resistant Staphylococcus aureus ATCC 15187 assessed as reduction in bacterial count at 2 times MIC measured after 8 to 10 hrs by time-kill assay; format: functional, organism-based; settings: time 8-10 hrs
Staphylococcus aureus [3] = experiment: Synergistic bactericidal activity against Staphylococcus aureus ATCC 29213 assessed as reduction in bacterial count at 0.02 ug/ml measured after 24 hrs in presence of vancomycin by time-kill assay; format: functional, organism-based; settings: dose 0.02 µg/ml
Outline: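 Time-kill with compound combined with vancomycin at synergistic concentrations (from checkerboard FIC) against S. aureus; CFU followed up to 8 h and at 24 h.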

Staphylococcus aureus [4] = experiment: Antibacterial activity against Staphylococcus aureus ATCC 29213 infected in mouse RAW264.7 cells assessed as bacterial eradication by colony counting method; format: functional, organism-based
Outline: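 RAW 264.7 macrophages infected with S. aureus, then treated with compound at multiples of MIC non-toxic to the cells; intracellular bacterial load enumerated as CFU ml−1; vancomycin comparator; one-way ANOVA versus infection control.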

Staphylococcus aureus [5] = experiment: Antibacterial activity against methicillin-resistant Staphylococcus aureus ATCC 15187 infected in male Balb/c/c mouse assessed as reduction in bacterial load in lung at 50 to 100 mg/kg measured after 24 hrs by colony counting method; format: functional, organism-based; settings: dose 50-100 mg/kg
Outline: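 Mouse peritonitis model: 0.1 ml MRSA suspension (10^8 CFU ml−1) given intraperitoneally; treatment intraperitoneal at 50 or 100 mg kg−1 at 2 and 5 h post-infection, with saline and vancomycin (50 mg kg−1) controls; killed at 24 h; kidney and lung homogenates plated on Mueller–Hinton agar with 20 μg ml−1 ciprofloxacin, 24 h; CFU ml−1; unpaired t-test.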

J774.A1 = experiment: Cytotoxicity against mouse J774.A1 cells up to 200 ug/ml incubated for 24 hrs by absorbance based assay

SMILES: CCCc1nn(C)c2c(Nc3ccc(O)cc3)nc(-c3ccc([N+](=O)[O-])o3)nc12
- fractional inhibitory concentration index (FICI) (Staphylococcus aureus [1]): 1
- Activity (Staphylococcus aureus [2]): Not active; Initial Killing Was Observed, But Exhibited Some Re-Growth After 8 To 10 Hrs
- Activity (Staphylococcus aureus [3]): inactive
- Activity (Staphylococcus aureus [4]): Dose-dependent-effect
- Activity (Staphylococcus aureus [5]): Active; Significantly Lesser Effect Was Observed At 50 To 100 Mg/Kg Compared To Vancomycin
- Activity (J774.A1): Non-toxic
